Columns and labels:
Pancreatic elastase = Pancreatic elastase (Sus scrofa, UniProt P08419+P00772); experiment: Ki value was evaluated for the inhibition of porcine pancreatic elastase; format: protein assay
In short: (§1)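 PPE, 9.0 × 10⁻⁶ M, incubated with inhibitor in acetonitrile in 50 mM phosphate pH 6.5 at 25 °C, at inhibitor:enzyme ratios of 20–150. Aliquots taken over time were assayed with Boc-L-Ala-p-nitrophenyl ester: 30 s preincubation, then absorbance change over 2 min at 347.5 nm. Controls contained acetonitrile. Kobs came from ln(Et/E0) vs time, two runs per concentration. Ki and k3 came from the double-reciprocal replot, and k3/Ki was computed.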

[1] = target: T1, Pancreatic elastase (Sus scrofa) (UniProt P08419+P00772); experiment: k3 value was evaluated for the inhibition of porcine pancreatic Elastase; format: protein assay; in short: as §1
Neutrophil elastase = target: T2, Neutrophil elastase (Homo sapiens, UniProt P08246); experiment: Ki value was evaluated for the inhibition of human leukocyte elastase
T2 sequence (P08246 whole entry): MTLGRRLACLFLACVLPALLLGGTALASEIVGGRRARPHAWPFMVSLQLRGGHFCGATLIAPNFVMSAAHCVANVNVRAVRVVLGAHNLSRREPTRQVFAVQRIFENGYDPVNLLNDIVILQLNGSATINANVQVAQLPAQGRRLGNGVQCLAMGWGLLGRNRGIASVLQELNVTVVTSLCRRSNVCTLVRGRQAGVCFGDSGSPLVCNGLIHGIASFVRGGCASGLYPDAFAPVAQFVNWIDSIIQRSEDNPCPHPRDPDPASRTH
In short: (§2)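 HLE, 1.6 × 10⁻⁷ M, in Tris-HCl buffer pH 8.0 at 25 °C. Inhibitor was dissolved in N-methylpyrrolidinone. Loss of activity was followed continuously with succinyl-L-trialanyl-p-nitroanilide at 410 nm as a pseudo-first-order reaction, and rate constants were found by the Tsou method. Ki and k3 were taken from the double-reciprocal replot 1/kobsd vs 1/[I].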

[2] = target: T1, Pancreatic elastase (Sus scrofa); experiment: k3 value was evaluated for the inhibition of porcine pancreatic elastase; format: protein assay; in short: as §1
[3] = target: T3, Neutrophil elastase (Homo sapiens) (UniProt P08246); experiment: k3 value was evaluated for the inhibition of human leukocyte elastase; in short: as §2
T3 sequence (whole entry): T2 sequence (P08246 whole entry)

[4] = target: T3, Neutrophil elastase (Homo sapiens); experiment: Percent inhibition against human leukocyte elastase; details: concentration not given here
In short: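 HLE, 1.53 × 10⁻⁴ M stock in Tris-HCl pH 7.5, was incubated with inhibitor for 20 min. Residual activity was assayed by adding succinyltrialanyl-p-nitroanilide (2.3 × 10⁻³ M stock in Tris buffer).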

[5] = target: T1, Pancreatic elastase (Sus scrofa); experiment: Percent inhibition against porcine pancreatic elastase; format: protein assay; details: concentration not given here
In short: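 PPE, 4.50 × 10⁻⁶ M stock in phosphate buffer pH 6.5, was incubated at 25 °C for 20 min with inhibitor (2.50 × 10⁻³ M stock in acetonitrile). Remaining activity was assayed by adding Boc-L-alanyl-p-nitroanilide (2.22 × 10⁻² M stock).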

[6] = target: T1, Pancreatic elastase (Sus scrofa); experiment: k3/k1 ratio of the compound; format: protein assay; in short: as §1

| Ki (Pancreatic elastase) | k3 [1] | Structure (SMILES) | other results |
| --- | --- | --- | --- |
| 2410 µM | 0.005 s⁻¹ | CCCCNC(=O)n1ccnc1C |  |
| 7230 µM | 0.001 s⁻¹ | CCCCNC(=O)n1cnc(C)c1 |  |
| 1110 µM |  | COC(=O)[C@@H](NC(=O)n1ccnc1)C(C)C | Ki (Neutrophil elastase): 1800 µM; k3 [2]: 0.183 min⁻¹; k3 [3]: 20.8 min⁻¹ |
|  |  | CCCC(N=C=O)C(=O)OC (centres undefined) | inhibition [4]: 100%; inhibition [5]: 98% |
| 1170 µM | 0.000667 s⁻¹ | COC(=O)[C@H](CC(C)C)NC(=O)n1ccnc1 | k3/k1 [6]: 0.5 M⁻¹ s⁻¹ |
| 840 µM | 0.00537 s⁻¹ | CCC[C@H](NC(=O)n1ccnc1)C(=O)OC | Ki (Neutrophil elastase): 320 µM; k3 [3]: 9.6 min⁻¹ |
| 2410 µM | 0.002 s⁻¹ | CCCCCCCc1nccn1C(=O)NCCCC |  |
|  |  | COC(=O)[C@H](CCSC)NC(=O)n1ccnc1 | inhibition [4]: 100%; inhibition [5]: 0% |
| 1220 µM | 0.00117 s⁻¹ | CCC(C)[C@H](NC(=O)n1ccnc1)C(=O)OC (some centres undefined) | k3/k1 [6]: 1 M⁻¹ s⁻¹ |
| 470 µM | 0.002 s⁻¹ | CCCCNC(=O)n1ccnc1CC |  |
| 1400 µM |  | CCCCNC(=O)n1ccnc1 | k3 [2]: 0.66 min⁻¹ |
| 1940 µM | 0.00425 s⁻¹ | CCCCC(NC(=O)n1ccnc1)C(=O)OC (centres undefined) | Ki (Neutrophil elastase): 1000 µM; k3 [3]: 10 min⁻¹ |
|  |  | COC(=O)C(CCSC)N=C=O (centres undefined) | inhibition [4]: 100%; inhibition [5]: 27% |
